{"data": "Measurements pooled from the literature", "target": "Calcium/calmodulin-dependent protein kinase type II subunit beta (CAMK2B, Homo sapiens, UniProt Q13554)", "note": "Compare with care: the assays were run in different laboratories."}
{"SMILES": "N[C@H]1CCN(c2nccc(-c3cnn4ncccc34)n2)C1", "effect on": "binding", "tested at": "1 µM", "remaining binding [%]": 100}
{"SMILES": "CCN1CCN(Cc2ccc(C(=O)Nc3ccc(C)c(Oc4ccc5c(c4)CC(=O)N5)c3)cc2C(F)(F)F)CC1", "effect on": "binding", "technique": "competition with immobilised ligand", "tested at": "1 µM", "remaining binding [%]": 100}
{"SMILES": "c1ccc(N2CCN(Cc3nc4ccccc4[nH]3)CC2)nc1", "effect on": "cell-free assay", "technique": "competition with immobilised ligand", "tested at": "1 µM", "remaining binding [%]": 100}
{"SMILES": "Nc1ncc2c(n1)-c1c([nH]c3ccc(C#CC4CC4)cc13)CCCC2", "effect on": "binding", "technique": "competition with immobilised ligand", "tested at": "1 µM", "remaining binding [%]": 100}
{"SMILES": "O=C(NCCCN1CCOCC1)c1ccc(Nc2nccc(-c3cc4ccccc4s3)n2)cc1", "effect on": "binding", "technique": "competition with immobilised ligand", "tested at": "1 µM", "remaining binding [%]": 83}
{"SMILES": "Cn1nc(C(=O)NCc2ccc(C(=O)O)cc2)cc1-c1ccc2[nH]ccc2c1", "effect on": "cell-free assay", "technique": "competition with immobilised ligand", "tested at": "0.1 µM", "remaining binding [%]": 91}
{"SMILES": "c1cnn2ncc(-c3ccnc(N4CCC45COC5)n3)c2c1", "effect on": "binding", "tested at": "1 µM", "remaining binding [%]": 66}
{"SMILES": "O=C(O)[C@@H]1[C@@H](Cn2nnc3ccccc3c2=O)CC[C@H]1C(=O)c1ccc(OCCC2CCOCC2)cc1", "effect on": "cell-free assay", "technique": "competition with immobilised ligand", "tested at": "1 µM", "remaining binding [%]": 100}
{"SMILES": "CC1CCCN1c1nccc(-c2cnn3ncccc23)n1 (stereo not drawn)", "effect on": "binding", "tested at": "1 µM", "remaining binding [%]": 98}
{"SMILES": "C[C@H](c1ccnc(Nc2nc3ccc(-c4cc(N(C)C)ncn4)cc3[nH]2)c1)N1CCN(C(=O)CC(F)(F)F)CC1", "effect on": "cell-free assay", "technique": "competition with immobilised ligand", "tested at": "0.1 µM", "remaining binding [%]": 92}
{"SMILES": "CN(C)c1nccc(-c2cnn3ncccc23)n1", "effect on": "binding", "tested at": "1 µM", "remaining binding [%]": 65}
{"SMILES": "O=C(Nc1c[nH]nc1C(=O)NC1CCNCC1)c1cc(F)cc(F)c1", "effect on": "binding", "technique": "competition with immobilised ligand", "tested at": "1 µM", "remaining binding [%]": 100}
{"SMILES": "C[C@H]1CCN(c2nccc(-c3cnn4ncccc34)n2)C1", "effect on": "binding", "tested at": "1 µM", "remaining binding [%]": 80}
{"SMILES": "c1cncc(-c2cccc(Nc3nccc(NC4CCCCC4)n3)c2)c1", "effect on": "binding", "technique": "competition with immobilised ligand", "tested at": "10 µM", "remaining binding [%]": 94}
{"SMILES": "O=C(c1ccc(Nc2nccc(-c3cc4ccccc4s3)n2)cc1)N1CCC(N2CCCC2)CC1", "effect on": "binding", "technique": "competition with immobilised ligand", "tested at": "1 µM", "remaining binding [%]": 100}
{"SMILES": "CO[C@H]1CC[C@H](CNc2ccc(S(=O)(=O)NC(=O)c3ccc(N4CCN(CC5=C(c6ccc(Cl)cc6)CC(C)(C)CC5)CC4)cc3Oc3cnc4[nH]ccc4c3)cc2[N+](=O)[O-])CC1", "effect on": "cell-free assay", "technique": "competition with immobilised ligand", "tested at": "1 µM", "remaining binding [%]": 80}
{"SMILES": "CN(C)c1ncc(F)c(-c2cnn3ncccc23)n1", "effect on": "binding", "tested at": "1 µM", "remaining binding [%]": 65}
{"SMILES": "CS(=O)(=O)NCC[C@H](NC(=O)c1cncc2c1cnn2-c1ccc(F)cc1)c1ccnc(S(C)(=O)=O)c1", "effect on": "cell-free assay", "technique": "competition with immobilised ligand", "tested at": "1 µM", "remaining binding [%]": 100}
{"SMILES": "COc1cnc(Nc2cccc(S(N)(=O)=O)c2)nc1N1CCN(c2ccccc2)C(=O)C1", "effect on": "binding", "technique": "competition with immobilised ligand", "tested at": "1 µM", "remaining binding [%]": 100}
{"SMILES": "Cc1cnc(Nc2ccc(C(=O)N3CCC(N4CCCC4)CC3)cc2)nc1-c1cc2ccccc2s1", "effect on": "binding", "technique": "competition with immobilised ligand", "tested at": "1 µM", "remaining binding [%]": 90}
{"SMILES": "FC(F)(F)Oc1cccc(-c2cnc3ccc(-c4ccncc4)nn23)c1", "effect on": "cell-free assay", "technique": "competition with immobilised ligand", "tested at": "5 µM", "remaining binding [%]": 47}
